Structures are written as SMILES. Active and inactive are the calls of the source. The calls are words filed in the database; no cut-off is given here.

We go through eleven molecules from ChEMBL document CHEMBL3102792, “Small molecule mimetics of an interferon-α receptor interacting domain” (Bioorg Med Chem, 2014).

The nature of data set [1]: Distribution coefficient, log D of the compound at pH 7.4. Particulars: octanol/water.
The subject of the next data set is Daudi. Briefly: Cytotoxicity against human Daudi cells assessed as cell viability up to 200 uM after 24 hrs by propidium iodide staining. It is filed as cell-based. Put shortly: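 Daudi cells (1 × 10⁶) left untreated or exposed to the indicated compound doses for 24 h, washed twice in PBS and resuspended in PBS with 2% FCS. 10⁵ cells stained with propidium iodide for 15 min; dead (PI-positive) cells counted by FACS.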

Data set [2] concerns the target T1, Interferon alpha/beta receptor 1 (Homo sapiens) (UniProt P17181).
T1 sequence (whole entry): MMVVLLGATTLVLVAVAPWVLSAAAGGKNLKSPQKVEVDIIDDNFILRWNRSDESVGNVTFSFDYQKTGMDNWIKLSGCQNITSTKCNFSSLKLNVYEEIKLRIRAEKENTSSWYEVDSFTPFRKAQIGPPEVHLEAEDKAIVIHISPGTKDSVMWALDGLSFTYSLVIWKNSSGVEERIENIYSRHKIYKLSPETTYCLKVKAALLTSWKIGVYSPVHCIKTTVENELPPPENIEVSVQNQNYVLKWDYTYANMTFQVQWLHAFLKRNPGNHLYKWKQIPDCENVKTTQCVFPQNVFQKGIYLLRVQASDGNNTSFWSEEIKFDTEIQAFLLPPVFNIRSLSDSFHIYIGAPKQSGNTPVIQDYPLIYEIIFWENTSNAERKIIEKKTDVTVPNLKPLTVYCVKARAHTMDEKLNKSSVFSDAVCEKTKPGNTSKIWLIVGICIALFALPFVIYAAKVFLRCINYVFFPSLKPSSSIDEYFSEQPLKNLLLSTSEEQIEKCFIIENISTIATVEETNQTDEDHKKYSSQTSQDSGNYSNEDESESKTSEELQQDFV
Briefly: Inhibition of IFNAR in human Daudi cells assessed as reduction of STAT-DNA binding at 200 uM by EMSA. It is filed as cell-based. The method in brief:
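Daudi cells untreated, given 100 pg IFN alfacon-1, or IFN plus the indicated compound doses for 15 min. Protein–DNA complexes resolved by native PAGE (EMSA).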

For data set [3], the target named is T1, Interferon alpha/beta receptor 1 (Homo sapiens). Put plainly: Inhibition of IFNAR in human Daudi cell nuclear extracts assessed as reduction of IFN-induced STAT1 phosphorylation at 200 uM after 15 mins by Western blotting. The method in brief: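 Daudi cells untreated, given 10 pg IFN alfacon-1 alone, or 10 pg IFN plus 200 µM compound for 15 min. Nuclear extracts immunoblotted for tyrosine-phosphorylated STAT1. Band intensities quantitated relative to tubulin as loading control.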

For data set [4] the target is unchanged. Briefly: Inhibition of IFNAR in human Daudi cells assessed as reduction of IFN-induced STAT1 phosphorylation at 200 uM after 15 mins by Western blotting. Type of data set: cell-based. The method in brief: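 Daudi cells untreated, given 10 pg IFN alfacon-1 alone, or 10 pg IFN plus 200 µM compound for 15 min. Lysed in phosphorylation lysis buffer with protease and phosphatase inhibitors. Equal protein run on SDS–PAGE and immunoblotted for tyrosine-phosphorylated STAT1. Bands quantitated relative to tubulin. Data representative of duplicate independent experiments.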
A general note: Immunoblotting shows a protein as a band on a membrane.

Data set [5] can be described thus: Solubility of the compound. It is filed as physicochemical.

For orientation: logD means lipophilicity at a set pH, counting ionised and neutral species. On to `O=C(O)CCCCCN1C(=O)/C(=C/c2c(N3CCCc4ccccc43)nc3ccccn3c2=O)SC1=S` (mixture of isomers), for which, in data set [1], the logD came to 8.9. The Activity entry in the data set with Daudi is given as “Toxic”. Also, the inhibition result in data set [2], in data set [3] and in data set [4] was “Active” each time.
`CCOc1ccccc1/C=N/NC(=O)CSc1nc2ccccc2c(=O)n1-c1ccccc1C` (mixture of isomers) returned a logD in data set [1] of 5.8. For the same molecule, in data set [4], the inhibition result was “inactive”.
The molecule `COc1ccccc1NS(=O)(=O)c1cc(C(=O)N2CCN(Cc3ccc4c(c3)OCO4)CC2)ccc1Cl` showed a logD in data set [1] of -0.3. Also, in data set [4], the inhibition entry was “inactive”.
As to `Cc1ccc(-n2c(SCC(=O)N/N=C/c3ccccc3OCC(=O)O)nc3ccccc3c2=O)cc1` (mixture of isomers), in data set [5], the solubility entry is “soluble”. The same molecule gave a logD in data set [1] of 4.7. Besides, the Activity entry in the data set with Daudi is on record as “Non-toxic”. For the same molecule, the inhibition result in data set [2], in data set [3] and in data set [4] was “Active” each time.
`O=C(c1cccc(S(=O)(=O)Nc2ccc(Cl)cc2)c1)N1NC2=C(CCC/C2=C\c2ccco2)C1c1ccco1` (mixture of isomers): the logD in data set [1] was -0.8. For the same molecule, the inhibition entry in data set [4] was “inactive”.
Molecule `O=C(c1cc(S(=O)(=O)Nc2cccc(C(F)(F)F)c2)ccc1Cl)N1CCN(Cc2ccc3c(c2)OCO3)CC1` returned a logD in data set [1] of -0.1. In addition, in data set [4], the inhibition entry was “inactive”.
For `O=C(c1cc(S(=O)(=O)Nc2ccccc2F)c(Cl)cc1Cl)N1CCN(Cc2ccc3c(c2)OCO3)CC1`, the log distribution coefficient (logD) in data set [1] stood at 0.01. Also, the inhibition entry in data set [4] was “inactive”.
In the case of `O=C(c1ccc(NS(=O)(=O)c2cc(Cl)sc2Cl)cc1)N1CCN(Cc2ccc3c(c2)OCO3)CC1`, the inhibition result in data set [2], in data set [3] and in data set [4] was “Active” each time.
With `CCOC(=O)c1nn(-c2ccc(C)cc2)c(C)c1C(=O)C1=NOC2C(=O)N(c3ccccc3C)C(=O)C12` (stereo not given), in data set [1], the pH-dependent lipophilicity (logD) was -0.1. Besides, in data set [4], the inhibition entry was “inactive”.
Molecule `O=C(c1cc(S(=O)(=O)Nc2cccc(Cl)c2)c(Cl)cc1Cl)N1CCN(Cc2ccc3c(c2)OCO3)CC1` had a logD in data set [1] of 2.4. For the same molecule, the inhibition result in data set [4] is “inactive”.
Turning to `COc1ccccc1NS(=O)(=O)c1ccc2oc(=S)n(CN3CCN(c4ccc(F)cc4)CC3)c2c1`, the logD in data set [1] was 0.2. Further, the inhibition entry in data set [4] was “inactive”.
